Data published in publication PMC4461448 (Analytical biochemistry, 2015).
Where a SMILES comes first, the peptide text is derived from it. [ ]: non-standard residue; d: D form. Phe(4-CN) = N#Cc1ccc(C[C@H](N)C(=O)O)cc1

assay: not given; settings: value belongs to the α-helical peptide, not the tripeptide; cited from earlier work

Molecule | N-terminal pKa value (pKaH) of an α-helical peptide with X at the N-terminus
C[C@H](N)C(=O)N[C@@H](Cc1ccc(C#N)cc1)C(=O)NCC(N)=O [A, reference compound] (H-Ala-[Phe(4-CN)]-Gly-NH2) | 8.35
N#Cc1ccc(C[C@H](NC(=O)[C@@H](N)CC(=O)O)C(=O)NCC(N)=O)cc1 [D] (H-Asp-[Phe(4-CN)]-Gly-NH2) | 8.25
N#Cc1ccc(C[C@H](NC(=O)CN)C(=O)NCC(N)=O)cc1 [G, reference compound] (H-Gly-[Phe(4-CN)]-Gly-NH2) | 8.51
N#Cc1ccc(C[C@H](NC(=O)[C@@H](N)CCCCN)C(=O)NCC(N)=O)cc1 [K] (H-Lys-[Phe(4-CN)]-Gly-NH2) | 8.12
CSCC[C@H](N)C(=O)N[C@@H](Cc1ccc(C#N)cc1)C(=O)NCC(N)=O [M, reference compound] (H-Met-[Phe(4-CN)]-Gly-NH2) | 7.83
N#Cc1ccc(C[C@H](NC(=O)[C@@H](N)CC(N)=O)C(=O)NCC(N)=O)cc1 [N] (H-Asn-[Phe(4-CN)]-Gly-NH2) | 7.07
N#Cc1ccc(C[C@H](NC(=O)[C@@H]2CCCN2)C(=O)NCC(N)=O)cc1 [P] (H-Pro-[Phe(4-CN)]-Gly-NH2) | 8.85
N#Cc1ccc(C[C@H](NC(=O)[C@@H](N)CO)C(=O)NCC(N)=O)cc1 [S] (H-Ser-[Phe(4-CN)]-Gly-NH2) | 7.63
CC(C)[C@H](N)C(=O)N[C@@H](Cc1ccc(C#N)cc1)C(=O)NCC(N)=O [V] (H-Val-[Phe(4-CN)]-Gly-NH2) | 8.14

assay: not given; settings: melittin, Gly residue at the N-terminus; cited from earlier work

Molecule | N-terminal pKa of the amino group
melittin | 7.85

assay: pH titration via PheCN fluorescence to determine N-terminal pKa; format: physicochemical; settings: 20 μM peptide, pH 2-12, 25 °C, excitation 275 nm
Summary of the method: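 Peptides were HPLC-purified and mass-verified, and concentration was set optically from absorbance at 280 nm (ε 850 M−1 cm−1). Each pH was made by mixing peptide stocks in 25 mM H3PO4 and 25 mM NaOH, then read on a pH meter. Spectra were taken in a 1 cm cuvette at 1 nm resolution, 1 s/nm, with buffer background subtracted. Peak intensity was fitted to a two-state equation with linear acidic and basic baselines to give pKa (±0.1).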

Molecule | pH dependence of PheCN fluorescence intensity (acid-base titration transition)
CC(=O)NCC(=O)N[C@@H](Cc1ccc(C#N)cc1)C(=O)NCC(N)=O [*GFCNG] (Ac-Gly-[Phe(4-CN)]-Gly-NH2) | does not show such a transition
